The nature of data set [1]: folding enthalpy; higher = less favourable; fluorescence melt of hairpins on a sequencing array, two-state fit. To be noted: sodium 0.088 M. Summed up: (§1)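 Melting temperature and folding enthalpy were obtained by bootstrapped two-state fitting. Fits used Cy3 fluorescence of library hairpins with annealed Cy3 and quencher oligos on a sequenced MiSeq flow cell, imaged in 50 mM Na-HEPES pH 8.0, 25 mM NaCl in 2.5 °C steps up to 60 °C and normalised to pre-quench Cy3 and control constructs. Four replicates were combined by inverse-variance weighting, and fitted temperatures were raised by 9.35 °C to match UV melts.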

A short description of data set [2]: melting temperature; fluorescence melt of hairpins on a sequencing array, two-state fit, raised by 9.35 °C to match UV melts. Conditions: sodium 0.088 M. Summed up:
as §1

The source of these data is the array DNA melting data of Ke et al. (doi:10.1101/2024.01.08.574731).

For the sequence GATCATTTCCATGATC ((((((....)))))), the folding enthalpy in data set [1] is -40.5 kcal/mol. The Tm in data set [2] stood at 46.1 °C.

Consider GAGCACGGAAACGTGCCC (.(((((....))))).), for which the folding enthalpy in data set [1] was -6.99 kcal/mol. In data set [2], the Tm came to 53.6 °C.

For GCCAATGGAAACACTGGC ((((.((....)).)))), the folding enthalpy in data set [1] is -31.9 kcal/mol. Moreover, the Tm in data set [2] was found to be 41.9 °C.

As for GGATTCGAAAGAAAATCC ((((((....)))..))), in data set [1], the folding enthalpy is -21.4 kcal/mol. For the same sequence, the Tm in data set [2] was 29.9 °C.

Regarding GCAGATGGAAACGTTTGC (((.(.(....).).))), in data set [1], the folding enthalpy was -12.6 kcal/mol. For the same sequence, the Tm in data set [2] is 28.9 °C.

On to GATCCTCAGTAGGATC ((((((....)))))), for which the folding enthalpy in data set [1] is -35.4 kcal/mol. Also, in data set [2], the Tm came to 49.9 °C.

As to GATCTCGTGGAGATC ((((((...)))))), the folding enthalpy in data set [1] was -39 kcal/mol. Also, the Tm in data set [2] was 54.5 °C.

GTTGCCCGAAAGGGAAAC (((.(((....))).))): the folding enthalpy in data set [1] was -32.2 kcal/mol. The Tm in data set [2] was found to be 56.4 °C.

Take GAAGCCGAAAGGCCTTC ((((((....))).))): in data set [1], the folding enthalpy was -16.2 kcal/mol. Further, the Tm in data set [2] was determined as 48.8 °C.

For the sequence GCAGCGCGAAAGCCCTGC ((((.((....)).)))), the folding enthalpy in data set [1] was -25.9 kcal/mol. Besides, in data set [2], the Tm is 60.1 °C.

For the sequence GTCGCAGGAAACTGTGAC (((.(((....))).))), in data set [1], the folding enthalpy is -42.4 kcal/mol. The Tm in data set [2] was found to be 53.9 °C.

Turning to GTGTCTCGAAAGAGTCAC (((.(((....))).))), the folding enthalpy in data set [1] is -39.3 kcal/mol. The Tm in data set [2] came out at 49.4 °C.

For GGATATTCGAAAGAATCC (((..(((....)))))), in data set [1], the folding enthalpy is -13.6 kcal/mol. Also, in data set [2], the Tm came to 26.9 °C.

Turning to GATCGTCCGGACGATC ((((((....)))))), in data set [1], the folding enthalpy was -52.6 kcal/mol. Further, the Tm in data set [2] was 62.8 °C.

Turning to GTCCGGGGAAACCCGGGC (.(((((....))))).), in data set [1], the folding enthalpy was -21.6 kcal/mol. The Tm in data set [2] was 65 °C.

Take GATCCACTGCTGGATC ((((((....)))))): the folding enthalpy in data set [1] is -41.4 kcal/mol. Also, the Tm in data set [2] amounted to 50.4 °C.

Take GGTAACACGAAAGTGACC (((..(((....)))))): the folding enthalpy in data set [1] is -17.1 kcal/mol. Also, the Tm in data set [2] amounted to 37.1 °C.

For the sequence GGGTTTCCGAAAGGACCC (((..(((....)))))), the folding enthalpy in data set [1] is -19.3 kcal/mol. Also, the Tm in data set [2] is 40.6 °C.

GAAAGCGAAAGCTATTTC ((((((....)))..))): the folding enthalpy in data set [1] was -11.8 kcal/mol. Further, the Tm in data set [2] came out at 25.2 °C.

As to CGCGGAAGCTCCGCG ((((((...)))))), the folding enthalpy in data set [1] is -26.3 kcal/mol. For the same sequence, the Tm in data set [2] was found to be 68.8 °C.

In the case of GGAGTCGAAAGACAATCC ((((((....)))..))), the folding enthalpy in data set [1] is -15.4 kcal/mol. Besides, the Tm in data set [2] worked out at 32.5 °C.

As to GGAGCTCGAAAGAGTCC (((.(((....)))))), the folding enthalpy in data set [1] is -17.8 kcal/mol. In addition, the Tm in data set [2] stood at 48.2 °C.

In the case of GTTTTGCGAAAGCAAAC (((.(((....)))))), the folding enthalpy in data set [1] was -13.8 kcal/mol. In addition, the Tm in data set [2] was determined as 46.1 °C.

In the case of GATCCCCGCTGGGATC ((((((....)))))), the folding enthalpy in data set [1] is -32.9 kcal/mol. In addition, the Tm in data set [2] came out at 61.8 °C.

Take CGACCGGAAACGGCTCG ((((((....))).))): the folding enthalpy in data set [1] was -28.8 kcal/mol. Also, the Tm in data set [2] came out at 48.2 °C.

With GCTAGGGGAAACTCTAGC (((((.(....).))))), the folding enthalpy in data set [1] is -34.8 kcal/mol. In addition, the Tm in data set [2] is 47.7 °C.

GTGTGGCGAAAGCCCAC (((.(((....)))))): the folding enthalpy in data set [1] is -18.6 kcal/mol. In data set [2], the Tm was 63 °C.

On to GTGCACCGAAAGGTACAC (((.(((....))).))), for which, in data set [1], the folding enthalpy is -36.5 kcal/mol. Further, the Tm in data set [2] stood at 53.7 °C.

On to GGATCCGAAAGGACATCC ((((((....)))..))), for which, in data set [1], the folding enthalpy is -17.6 kcal/mol. Besides, the Tm in data set [2] is 37.2 °C.

In the case of GATCCTGCTTAGGATC ((((((....)))))), in data set [1], the folding enthalpy was -42.9 kcal/mol. For the same sequence, the Tm in data set [2] is 52.4 °C.

Consider GATCAAACCCTTGATC ((((((....)))))), for which the folding enthalpy in data set [1] was -33.4 kcal/mol. Also, the Tm in data set [2] was 42.7 °C.

Regarding GAGACCACGAAAGTGCTC (((..(((....)))))), the folding enthalpy in data set [1] is -9.82 kcal/mol. Moreover, the Tm in data set [2] is 27.7 °C.

On to GACTACGAAAGTAGTC ((((((....)))))), for which the folding enthalpy in data set [1] was -28.4 kcal/mol. The Tm in data set [2] turned out to be 66.5 °C.

For the sequence GATCATCGACATGATC ((((((....)))))), the folding enthalpy in data set [1] was -30.4 kcal/mol. The Tm in data set [2] came to 44.8 °C.

With GTGTACGAAAGTACCAC ((((((....))).))), the folding enthalpy in data set [1] was -13.3 kcal/mol. For the same sequence, in data set [2], the Tm came out at 44.4 °C.

Consider GGTGTTGGAAACAATGCC ((..(((....)))..)), for which the folding enthalpy in data set [1] was -21 kcal/mol. The Tm in data set [2] was found to be 41.8 °C.
